# NS3 helicase inh – HCV NS3 helicase inhibition. NS3 helicase DNA unwinding, Cy5 molecular beacon fluorescence. inhibition, % at 10.9 µM. 0.56% of 290,000 active. AID 1800;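 active means inhibition above the mean of all tested compounds plus 3 SD, set per campaign, cut at about 35% in these data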;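 further: 0% = DMSO wells and 100% = thioflavine S control wells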
#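 Assay system: hepatitis C virus NS3 helicase domain fragment enzyme. Also added: annealed dual-labelled DNA beacon duplex, ATP-started. Timing: 1 h reaction at 25 °C, ATP-initiated. Technique: Cy5 fluorescence at 0 and 60 min, beacon hairpin quenching. Evaluation: % inhibition of unwinding. Replication: one well per compound.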
# SUMO HTRF inh – SUMOylation inhibition | P63279 | HTRF SUMOylation assay, SAE1/SAE2 + UBC9, in vitro | inhibition, % at 35 µM | 0.36% of 290,000 active; in the data active means inhibition above about 50%, passing the limit was not always enough
# Target sequence (P63279 whole entry, looked up): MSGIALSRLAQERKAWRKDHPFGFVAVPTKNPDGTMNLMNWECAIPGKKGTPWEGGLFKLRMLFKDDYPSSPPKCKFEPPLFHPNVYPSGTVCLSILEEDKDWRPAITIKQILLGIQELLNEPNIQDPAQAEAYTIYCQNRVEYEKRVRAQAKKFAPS
# core dimer inh – HCV core protein dimerization inhibition. TR-FRET GST/Flag-core106 dimerization, 1536-well. inhibition, % at 5 µM. 0.33% of 300,000 active. AID 1899;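 active means inhibition above the mean of all tested compounds plus 3 SD, set per screening campaign, cut at about 45% in these data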
#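 System: GST/Flag-tagged HCV core106 proteins. Incubation: compound-protein-antibody incubation 4 h at 22.5 °C. Technique: HTRF with 340 nm excitation, 617/671 nm emission. Medium: KF-containing HEPES buffer, pH 7.45, DTT, CHAPS, BSA. Read-out: inhibition (%) from 671 over 617 nm ratio. Also added: Eu(K)-anti-GST 90 ng/mL plus XL665-anti-Flag 1 µg/mL.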
# EBNA-1 inhibitor – blocks EBNA-1 binding to DNA; EBNA-1 DNA binding, fluorescence polarization; inhibition, % at 14.8 µM; 0.34% of 300,000 active; AID 1950; in the data active means inhibition above about 28%
# ZTA counter – counter-screen for EBNA-1 inhibitors: inhibitors of Epstein-Barr virus ZTA; P03206; ZTA-DNA binding, fluorescence polarization; inhibition, % at 11 µM; 0.15% of 320,000 active; AID 2234; in the data active means inhibition above about 33%
# Target sequence (P03206 whole entry, looked up): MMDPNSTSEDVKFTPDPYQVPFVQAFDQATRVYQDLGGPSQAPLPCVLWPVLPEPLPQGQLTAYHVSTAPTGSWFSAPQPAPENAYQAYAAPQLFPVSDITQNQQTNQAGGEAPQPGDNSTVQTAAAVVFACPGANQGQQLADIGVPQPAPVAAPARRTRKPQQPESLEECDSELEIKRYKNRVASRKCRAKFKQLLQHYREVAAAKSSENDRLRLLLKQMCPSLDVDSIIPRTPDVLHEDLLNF
# NS3 hel confirm – confirmation of Hepatitis C virus NS3 helicase inhibitors | shares compounds with NS3 helicase inh | NS3 helicase DNA unwinding, Cy5 molecular beacon fluorescence | inhibition, % at 10.9 µM | 31% of 1,600 active;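 active means inhibition above the mean of all tested compounds plus 3 SD, cutoff set per campaign, cut at about 36% in these data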
# FID counter trip – displaces DNA intercalator in HCV helicase counter-screen. shares compounds with NS3 helicase inh. DNA fluorescent intercalator displacement, fluorescence. inhibition, % at 7.9 µM. 4% of 1,600 active; in the data active means inhibition above about 37%;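 further: 0% = vehicle and 100% = reference compound; higher means more displacement of ethidium bromide from the DNA hairpin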
# FID counter DR – counter-screen for HCV NS3 helicase inhibitors: DNA intercalator displacement dose response; shares compounds with NS3 helicase inh; fluorescent intercalator displacement from DNA, fluorescence; IC50, µM; 120 tested, under 10 active; AID 2172; call rule not given here
# An asterisk follows results filed as active; . = no result shown; + = active, no number. Only some compounds are listed: those with a hit (about 1.4% of all), similar ones and a draw of the others.
SMILES,NS3 helicase inh,SUMO HTRF inh,core dimer inh,EBNA-1 inhibitor,ZTA counter,NS3 hel confirm,FID counter trip,others
COc1ccc(N(CC(=O)NCCC2=CCCCC2)S(=O)(=O)c2c(C)[nH]c(=O)[nH]c2=O)cc1,36.7*,10.2,5.3,4.0,16.2,-20.2,-32.4,
COc1ccc(/C=C2/S/C(=N/S(=O)(=O)Cc3ccccc3)NC2=O)cc1OC,41.8*,29.5,4.2,15.0,26.0,57.1*,-33.3,
Cc1ccc(NC(=O)CSc2sc3c(O)cc(=O)[nH]c3c2C#N)c(F)c1,36.5*,9.3,-15.1,-3.8,-7.0,27.4,0.7,
CCOC(=O)c1ccc(N2C(=O)c3n[nH]c(-c4ccco4)c3C2c2ccc([N+](=O)[O-])cc2)cc1 (stereo not drawn),38.3*,66.1,22.0,-11.2,-21.2,20.3,-30.6,
CCN(CC)C(=O)COC(=O)c1cc(-c2ccco2)nc2ccccc12,44.5*,41.1,.,.,.,18.6,0.3,
O=C(O)c1cc(NC(=S)NC(=O)C(c2ccccc2)c2ccccc2)ccc1Cl,41.0*,23.3,8.5,-3.8,3.3,76.5*,-4.5,
O=C(Nc1ccccc1Cl)c1ccc2nc(N3CCOCC3)sc2c1,-1.1,8.6,-2.4,-9.7,-2.4,.,.,
O=C1CC(=O)N(Cc2ccco2)C(=O)N1,11.9,26.7,-29.4,13.6,22.5,.,.,
Cc1cc(C(=O)NCc2csc(-c3ccccc3)n2)no1,4.1,9.4,-2.4,-6.5,-11.6,.,.,
CCOc1ccc2[nH]c(=O)c(CN(Cc3nnnn3Cc3ccco3)C3CCCCC3)cc2c1,64.7*,26.1,23.1,-1.4,0.0,-10.7,-22.9,
CCc1ccc(C2CC(=O)N3CN(c4ccccc4)CSC3=C2C#N)cc1 (stereo not drawn),44.1*,13.6,12.2,-4.3,12.8,33.7,-12.9,
N#C/C(=C\c1ccc(O)c(O)c1)S(=O)(=O)c1ccccc1,37.6*,1.7,-6.2,21.9,-2.6,58.3*,17.0,FID counter DR=>79.4
CCC(c1nnc(SCC(=O)NC2CCCCC2)n1Cc1ccccc1)N(C)C (stereo not drawn),.,.,0.5,-5.4,-0.8,.,.,
COC1(OC)C=CC(=O)C=C1NC(=O)c1ccccc1OC(C)=O,.,.,-13.8,-4.4,-9.1,.,.,
Oc1cccc(C(=S)N2CCC(Cc3ccccc3)CC2)c1,-9.6,-14.0,2.4,-8.2,2.4,.,.,
CCOc1ccc(-c2ccc(/C=C3/C(=N)N4C(C)=CSC4=NC3=O)o2)c([N+](=O)[O-])c1,48.1*,23.0,36.0,-7.4,3.9,-2.9,1.8,
O=C1/C(=C/c2cccnc2)CC/C1=C\c1cccnc1,-3.0,6.9,5.6,-5.5,-6.0,.,.,
Cc1ccc(S(=O)(=O)NC(=O)c2cc(C)n(C3CC3)c2C)cc1,37.7*,5.1,-4.8,1.6,-13.8,-18.0,-6.9,
COc1c2ccoc2nc2c(OC)c(OC[C@@H](O)C(C)(C)O)ccc12,.,.,0.0,1.2,7.2,.,.,
O=C(CN1C(=O)c2ccccc2C1=O)NCC(=O)OCC(=O)c1ccc(Cl)cc1,-0.8,-12.9,-2.2,-3.1,-3.0,.,.,
CN(C)c1ccc(CN(C(=O)/C=C/c2ccco2)C2CCS(=O)(=O)C2)cc1 (stereo not drawn),0.0,19.6,-2.2,-9.2,0.0,.,.,
O=C(Cc1cc(=O)[nH][nH]1)N/N=C/C=C/c1ccccc1,40.0*,-23.6,20.7,17.1,-3.5,11.8,-21.6,
O=C(CSc1nnc(-c2ccc(O)cc2)n1-c1ccccc1)CC(=O)Nc1ccccc1,36.7*,26.2,10.5,3.0,6.5,-12.3,-56.7,
Oc1cccc(C=Nc2cccc3ccccc23)c1O,46.3*,66.0,10.5,-15.0,3.1,-1.3,14.4,
Cc1ccc2oc(C(=O)Nc3ccc(S(=O)(=O)Nc4ncccn4)cc3)c(C)c2c1,8.8,24.5,-6.6,5.8,-1.4,.,.,
SMILES,NS3 helicase inh,SUMO HTRF inh,core dimer inh,EBNA-1 inhibitor,ZTA counter,NS3 hel confirm,FID counter trip,others
O=C(N/N=C/c1cc(Br)cc([N+](=O)[O-])c1O)c1ccc(NC(=O)c2ccc(F)cc2)cc1,36.8*,-19.2,-0.1,-4.2,-0.6,8.5,-2.0,
Cc1ccc(/C=C2\Oc3cc(OCC(=O)NN)ccc3C2=O)o1,39.5*,58.8*,.,.,.,-1.1,-3.5,
CC1CCc2c(sc(/N=C/c3ccco3)c2C(N)=O)C1 (stereo not drawn),36.6*,15.2,0.2,7.4,2.4,-3.6,0.8,
O=C1c2cc(CO)cc(O)c2C(=O)c2c(O[C@@H]3OC(CO)[C@@H](O)[C@@H](O)[C@@H]3O)cccc21 (stereo partly drawn),.,.,-2.9,-7.0,-4.6,.,.,
Oc1ccc(-c2csc(Nc3ccccn3)n2)cc1O,-4.0,15.1,-15.3,2.7,17.9,.,.,
COc1ccc(/C=C2\SC(=S)N(NS(=O)(=O)c3ccc(C)cc3)C2=O)c(OC)c1,110.6*,9.1,2.1,16.7,10.9,79.6*,-26.3,
CCN(C(=O)COC(=O)/C=C/c1cccc([N+](=O)[O-])c1)c1c(N)n(Cc2ccccc2)c(=O)[nH]c1=O,.,.,.,.,0.5,.,.,
COC(=O)c1ccc(N2NC(=O)/C(=C/c3cc(OC)c(O)c(OC)c3)C2=O)cc1,61.3*,-7.1,-1.6,-8.9,-3.9,17.0,12.9,
CCOc1ccc(C(=O)N2CCN(c3cnn(-c4ccccc4)c(=O)c3Cl)CC2)cc1,40.0*,4.0,-25.1,-1.8,2.6,-3.7,-53.4,
OC(CNC1Cc2ccccc2C1)COc1ccc(F)cc1 (stereo not drawn),37.1*,-0.6,1.2,-8.2,-6.4,0.2,27.4,
Cc1ccc(SC(CC(=O)c2ccc(F)cc2)C(=O)O)cc1 (stereo not drawn),43.0*,11.8,-10.4,6.7,4.9,-23.4,0.9,
CC(=O)OCCNc1cc(N2CCN(C)CC2)c2noc3c2c1C(=O)c1ccccc1-3,4.9,-0.3,.,.,.,.,.,
Cc1cccc(N/C(=N/S(=O)(=O)c2ccccc2)c2ccccc2)n1,0.6,11.6,6.0,-0.2,5.1,.,.,
CCc1ccccc1N(C(=O)c1snc(C(N)=O)c1N)C(C(=O)NCC1CCCO1)c1ccc(N(C)C)cc1 (stereo not drawn),-17.2,1.6,.,.,.,.,.,
COc1ccc(CN2CCN(S(=O)(=O)c3ccc(C)cc3)CC2)cc1OC,.,.,-0.5,6.8,0.3,.,.,
Cc1cc2[nH]c(=O)c(=O)[nH]c2cc1S(=O)(=O)Nc1cccc(Cl)c1C,-0.6,8.8,-3.2,2.5,6.6,.,.,

# Bioassay records (PubChem BioAssay)
